From ChEMBL document CHEMBL2046418, “Pyrrolidinobenzoic acid inhibitors of influenza virus neuraminidase: the hydrophobic side chain influences type A subtype selectivity” (Bioorg Med Chem, 2012)

How the values were obtained:
Neuraminidase [1] = molecular target: T1, Neuraminidase (Influenza A virus, UniProt B4URF0); test: Inhibition of Influenza A virus (A/Uruguay/716/2007(H3N2)) neuraminidase using fluorogenic substrate 2'-(4-methylumbelliferyl)-alpha-D-N-acetylneuraminic acid preincubated with inhibitor for 30 mins measured after 15 mins by fluorescence analysis
How it was run: (§1)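 Purified intact virions served as the NA source. They were preincubated 30 min at room temperature with two-fold inhibitor dilutions in 50 mM sodium acetate pH 6.0, 100 µM CaCl2, 320 µM MgCl2 and 60 mM NaCl. 100 µM MUNANA was added, then incubated 15 min at 37 °C and stopped with 5 volumes 0.2 M glycine-NaOH pH 11. IC50 came from a log(inhibitor)-normalized response fit, cross-checked from the linear region of fractional activity versus concentration.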

Neuraminidase [2] = molecular target: T1, Neuraminidase; test: Inhibition of Influenza A virus (A/Brisbane/59/2007(H1N1)) neuraminidase using fluorogenic substrate 2'-(4-methylumbelliferyl)-alpha-D-N-acetylneuraminic acid preincubated with inhibitor for 30 mins measured after 15 mins by fluorescence analysis; how it was run: as §1
Neuraminidase [3] = molecular target: T1, Neuraminidase; test: Inhibition of Influenza A virus (A/Solomon Islands/3/2006(H1N1)) neuraminidase using fluorogenic substrate 2'-(4-methylumbelliferyl)-alpha-D-N-acetylneuraminic acid preincubated with inhibitor for 30 mins measured after 15 mins by fluorescence analysis; how it was run: as §1
[4] = Inhibition of Influenza B virus (B/Malayasia/5206/04) neuraminidase using fluorogenic substrate 2'-(4-methylumbelliferyl)-alpha-D-N-acetylneuraminic acid preincubated with inhibitor for 30 mins measured after 15 mins by fluorescence analysis; how it was run: as §1
Neuraminidase [5] = molecular target: T1, Neuraminidase; test: Inhibition of Influenza A virus (A/Wisconsin/67/2005(H3N2)) neuraminidase using fluorogenic substrate 2'-(4-methylumbelliferyl)-alpha-D-N-acetylneuraminic acid preincubated with inhibitor for 30 mins measured after 15 mins by fluorescence analysis; how it was run: as §1
[6] = Inhibition of Influenza B virus (B/Malaysia/2506/2004) neuraminidase using fluorogenic substrate 2'-(4-methylumbelliferyl)-alpha-D-N-acetylneuraminic acid preincubated with inhibitor for 30 mins measured after 15 mins by fluorescence analysis; how it was run: as §1
Neuraminidase [7] = molecular target: T1, Neuraminidase; test: Inhibition of Influenza A virus (A/Oklahoma/3052/2009(H1N1)) neuraminidase using fluorogenic substrate 2'-(4-methylumbelliferyl)-alpha-D-N-acetylneuraminic acid preincubated with inhibitor for 30 mins measured after 15 mins by fluorescence analysis; how it was run: as §1
[8] = molecular target: Neuraminidase (Influenza A virus (A/Puerto Rico/8/1934(H1N1)), UniProt P03468); test: Inhibition of Influenza A virus (A/Puerto Rico/8/1934(H1N1)) neuraminidase using fluorogenic substrate 2'-(4-methylumbelliferyl)-alpha-D-N-acetylneuraminic acid preincubated with inhibitor for 30 mins measured after 15 mins by fluorescence analysis
How it was run: (§2)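 Enzyme source was purified intact virions. Then 100 μM 2'-(4-methylumbelliferyl)-α-D-N-acetylneuraminic acid was added and incubated 15 min at 37 °C. Reactions were stopped with 0.2 M glycine-NaOH pH 11. IC50 came from normalized log(inhibitor)-response fitting, cross-checked against the linear region of fractional activity versus concentration.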

Neuraminidase [9] = molecular target: Neuraminidase (Influenza A virus (strain A/Udorn/307/1972 H3N2), UniProt P0DOF9); test: Inhibition of Influenza A virus (A/udorn/1972(H3N2)) neuraminidase using fluorogenic substrate 2'-(4-methylumbelliferyl)-alpha-D-N-acetylneuraminic acid preincubated with inhibitor for 30 mins measured after 15 mins by fluorescence analysis; how it was run: as §1
Neuraminidase [10] = molecular target: Neuraminidase (Influenza B virus (strain B/Lee/1940), UniProt P03474); test: Inhibition of Influenza B virus (B/Lee/1940) neuraminidase using fluorogenic substrate 2'-(4-methylumbelliferyl)-alpha-D-N-acetylneuraminic acid preincubated with inhibitor for 30 mins measured after 15 mins by fluorescence analysis; how it was run: as §2
Neuraminidase [11] = molecular target: T1, Neuraminidase; test: Inhibition of influenza A virus avian N9 neuraminidase
Neuraminidase [12] = molecular target: T1, Neuraminidase; test: Inhibition of influenza A virus neuraminidase; how it was run: as §2
[13] = Inhibition of influenza B virus neuraminidase
How it was run: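 Purified intact influenza B virions as neuraminidase source. Preincubated 30 min at room temperature with two-fold inhibitor dilutions in 50 mM sodium acetate pH 6.0, 100 μM CaCl2, 320 μM MgCl2, 60 mM NaCl. Then 100 μM 2'-(4-methylumbelliferyl)-α-D-N-acetylneuraminic acid, 15 min at 37 °C, stopped with 5 volumes 0.2 M glycine-NaOH pH 11. Fluorescence read-out. IC50 from log(inhibitor) vs normalized response, cross-checked against the linear region of the fractional-activity curve.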

For `CC(C)OCc1cc(C(=O)O)ccc1N1C(=O)CCC1(CO)CO`, which IC50 (Neuraminidase [1]) is on record?
Its IC50 is 4000 µM.

What about the IC50 (Neuraminidase [2]) of the same molecule?
The IC50 was greater than 10000 µM.

Which results are given for `CCC(C)OCc1cc(C(=O)O)ccc1N1C(=O)CCC1(CO)CO` (centres undefined)?
IC50 (Neuraminidase [1]): 0.2 µM; IC50 (Neuraminidase [3]): 11 µM; IC50 [4]: 80 µM

What does the source list for `CCC(CC)OCc1cc(C(=O)O)ccc1N1C(=O)CCC1(CO)CO`?
IC50 (Neuraminidase [1]): 0.5 µM; IC50 (Neuraminidase [2]): 1 µM; IC50 (Neuraminidase [3]): 0.8 µM; IC50 [4]: 30 µM

For `O=C(O)c1ccc(N2C(=O)CCC2(CO)CO)c(COc2ccccc2)c1`, which IC50 (Neuraminidase [1]) is on record?
The IC50 was 40 µM.

What about the IC50 (Neuraminidase [3]) of the same molecule?
Its IC50 is 400 µM.

For `O=C(O)c1ccc(N2C(=O)CCC2(CO)CO)c(COCc2ccccc2)c1`, which IC50 (Neuraminidase [1]) is on record?
The IC50 was 200 µM.

What about the IC50 (Neuraminidase [3]) of the same molecule?
Its IC50 is 1600 µM.

Which results are given for `CCCC(CCC)Cc1cc(C(=O)O)ccc1N1C(=O)CCC1(CO)CO`?
IC50 (Neuraminidase [5]): 0.5 µM; IC50 [6]: 190 µM

Which IC50 (Neuraminidase [5]) does the source give for `CCC(=Cc1cc(C(=O)O)ccc1N1C(=O)CCC1(CO)CO)CC` here?
The IC50 was 0.41 µM.

What about the IC50 (Neuraminidase [7]) of the same molecule?
Its IC50 is 3.4 µM.

What about the IC50 [6] of the same molecule?
Its IC50 is 120 µM.

With `CC(C)Cc1cc(C(=O)O)ccc1N1C(=O)CCC1(CO)CO` as the molecule, how does the IC50 (Neuraminidase [1]) read?
The IC50 was 3 µM.

And the IC50 [6]?
Its IC50 is 140 µM.

Which results are given for `CCC(CC)Cc1cc(C(=O)O)ccc1N1C(=O)CCC1(CO)CO`?
IC50 (Neuraminidase [5]): 0.2 µM; IC50 (Neuraminidase [7]): 3.2 µM; IC50 [6]: 32 µM

With `CCC(CC)Nc1cc(C(=O)O)ccc1N1C(=O)CCC1(CO)CO` as the molecule, how does the IC50 [8] read?
The IC50 was 79 µM.

What about the IC50 (Neuraminidase [9]) of the same molecule?
The IC50 was 0.49 µM.

And the IC50 (Neuraminidase [10])?
Its IC50 is 271 µM.

And the IC50 (Neuraminidase [11])?
The IC50 was 0.048 µM.

Which Ki (Neuraminidase [12]) does the source give for `CC(=O)N[C@H]1[C@H]([C@H](O)[C@H](O)CO)OC(C(=O)O)=C[C@@H]1O` [NEU5AC2EN] here?
Its Ki is 4 µM.

And the Ki [13]?
Its Ki is 4 µM.
